Series [1] concerns Leishmania braziliensis. The series is described as follows: Antileishmanial activity against amastigote form of Leishmania braziliensis MHOM/BR/1975/M2904 infected in J774.2 cells after 72 hrs by haemocytometric analysis. In kind it is functional, cell-based, MHOM/BR/75/M2904. The conditions noted are these: Leishmania braziliensis, MHOM/BR/75/M2904, J774.2, 72 h. In a few lines:
(§1)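 J774.2 macrophages grown in MEM with 2 mM glutamine and 20% inactivated FCS at 37 °C in 5% CO2. Infected with stationary-phase promastigotes at 10:1 for 24 h, then washed free of non-phagocytosed parasites. Compounds at 1, 10, 25, 50 and 100 for 72 h. Amastigotes counted on methanol-fixed, Giemsa-stained preparations and % reduction taken vs untreated. IC50 by linear regression of Kc values; three separate determinations.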

Series [2] relates to Leishmania braziliensis. As to the kind of experiment: Antileishmanial activity against promastigote form of Leishmania braziliensis MHOM/BR/1975/M2904 assessed as mortality at IC25 concentration after 96 hrs by MET microscopic analysis. In kind it is functional. The conditions noted are these: MHOM/BR/75/M2904. An outline of the steps:
(§2)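 Promastigotes at 5 × 10^5 cells/mL in MTL medium with compound at IC25 for 96 h. Ultrastructure examined by transmission electron microscopy against untreated control parasites.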

Series [3] concerns Leishmania braziliensis. The series is described as follows: Antileishmanial activity against promastigote form of Leishmania braziliensis MHOM/BR/1975/M2904 assessed as change in alanine metabolite production at IC25 concentration after 96 hrs by H1-NMR analysis. The series is classed as functional, MHOM/BR/75/M2904. In a few lines: (§3)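 Promastigote cultures, initial 5 × 10^5 cells/mL, given the IC25 of compound; controls left untreated. Incubated 96 h at 28 °C, then centrifuged at 400g for 10 min. Excreted metabolites in the medium identified by 1H NMR spectra and compared with untreated control.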

Series [4] in a line: Selectivity index, ratio of IC50 for mouse J774.2 cells to IC50 for promastigote form of Leishmania braziliensis MHOM/BR/1975/M2904. The series is classed as toxicity. The conditions noted are these: J774.2 cells, read-out: Ratio IC50.
The test system of series [5] is Leishmania braziliensis. The series is described as follows: Antileishmanial activity against promastigote form of Leishmania braziliensis MHOM/BR/1975/M2904 assessed as electro-dense vesicles at IC25 concentration after 96 hrs by MET microscopic analysis. The series is classed as functional. The conditions noted are these: MHOM/BR/75/M2904. An outline of the steps: as §2

Series [6] relates to Leishmania infantum. The series is described as follows: Antileishmanial activity against promastigote form of Leishmania infantum MCAN/ES/2001/UCM-10 assessed as change in lactate metabolite production at IC25 concentration after 96 hrs by H1-NMR analysis. In kind it is functional. In a few lines:
as §3

Series [7] deals with Leishmania infantum. The series is described as follows: Antileishmanial activity against amastigote form of Leishmania infantum MCAN/ES/2001/UCM-10 infected in J774.2 cells after 72 hrs by haemocytometric analysis. The series is classed as functional, organism-based. The conditions noted are these: Leishmania infantum, MCAN/ES/2001/UCM-10, J774.2, 72 h. An outline of the steps: as §1

Series [8] in a line: Selectivity index, ratio of IC50 for mouse J774.2 cells to IC50 for axenic amastigote form of Leishmania braziliensis MHOM/BR/1975/M2904. In kind it is toxicity. Conditions: J774.2 cells, read-out: Ratio IC50. An outline of the steps: (§4)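 Axenic amastigotes obtained by 3-day promastigote transformation in supplemented M199 + 10% heat-inactivated FCS, pH 5.4, 37 °C. […] Host toxicity: J774.2, 72 h, PI/FDA flow cytometry. SI = macrophage IC50/axenic amastigote IC50; ratio is compound SI over Glucantime SI.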

The test system of series [9] is Leishmania infantum. The series is described as follows: Antileishmanial activity against promastigote form of Leishmania infantum MCAN/ES/2001/UCM-10 infected in J774.2 cells assessed as inhibition of infection in host cells at IC25 concentration incubated for 12 hrs followed by compound washout measured after 48 hrs by microscopic analysis. The series is classed as functional. In a few lines: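 J774.2 cells seeded at 1 × 10^4 cells/well on coverslips and cultured 2 days. Infected with promastigotes at 10:1 with drug at IC25 added immediately, for 12 h at 37 °C in 5% CO2. Parasites and drug washed out, then grown 10 days with washing and fresh medium every 48 h. On methanol-fixed, Giemsa-stained slides, % infected cells and amastigotes per infected cell scored from more than 200 host cells. Three determinations.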

Series [10] concerns Leishmania braziliensis. As to the kind of experiment: Antileishmanial activity against promastigote form of […] Leishmania braziliensis MHOM/BR/1975/M2904 infected in J774.2 cells assessed as inhibition of infection in host cells at IC25 concentration incubated for 12 hrs […] by microscopic analysis. The series is classed as functional, MHOM/BR/75/M2904.
Series [11] has as its system Leishmania braziliensis. The series is described as follows: Antileishmanial activity against promastigote form of Leishmania braziliensis MHOM/BR/1975/M2904 assessed as empty cytoplasmic at IC25 concentration after 96 hrs by MET microscopic analysis. Conditions: MHOM/BR/75/M2904. The series is classed as functional. An outline of the steps:
as §2

Series [12] deals with Leishmania infantum. As to the kind of experiment: Antileishmanial activity against promastigote form of Leishmania infantum MCAN/ES/2001/UCM-10 assessed as change in alanine metabolite production at IC25 concentration after 96 hrs by H1-NMR analysis. In kind it is functional. An outline of the steps: as §3
For series [13], the system named is Leishmania braziliensis. As to the kind of experiment: Antileishmanial activity against promastigote form of Leishmania braziliensis MHOM/BR/1975/M2904 assessed as change in succinate metabolite production at IC25 concentration after 96 hrs by H1-NMR analysis. The series is classed as functional, MHOM/BR/75/M2904. An outline of the steps: as §3
The nature of series [14]: Ratio of compound selectivity index to glucantime selectivity index for axenic amastigote form of Leishmania braziliensis MHOM/BR/1975/M2904 over mouse J774.2 cells. An outline of the steps: as §4
The subject of series [15] is Leishmania braziliensis. The series is described as follows: Antileishmanial activity against promastigote form of Leishmania braziliensis MHOM/BR/1975/M2904 assessed as change in acetate metabolite production at IC25 concentration after 96 hrs by H1-NMR analysis. The series is classed as functional, MHOM/BR/75/M2904. In a few lines: as §3
The subject of series [16] is Leishmania infantum. The series is described as follows: Antileishmanial activity against promastigote form of Leishmania infantum MCAN/ES/2001/UCM-10 assessed as change in succinate metabolite production at IC25 concentration after 96 hrs by H1-NMR analysis. In kind it is functional. In a few lines: as §3
A short description of series [17]: Selectivity index, ratio of IC50 for mouse J774.2 cells to IC50 for amastigote form of Leishmania infantum MCAN/ES/2001/UCM-10 infected in J774.2 cells. The series is classed as toxicity, cell-based. Conditions: J774.2 cells, read-out: Ratio IC50. An outline of the steps:
(§5)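 J774.2 macrophages in MEM + 2 mM glutamine + 20% inactivated FCS were infected with stationary-phase promastigotes (10:1) for 24 h at 37 °C, 5% CO2. After washing, compounds were added at […] for 72 h. Amastigote reduction was scored in methanol-fixed, Giemsa-stained preparations; IC50 by regression; triplicates. SI = J774.2 IC50 (72 h flow cytometry)/amastigote IC50; ratio is versus Glucantime SI.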

Series [18] concerns Leishmania braziliensis. As to the kind of experiment: Antileishmanial activity against promastigote form of Leishmania braziliensis MHOM/BR/1975/M2904 assessed as ethanol metabolite production at IC25 concentration after 96 hrs by H1-NMR analysis. In kind it is functional, MHOM/BR/75/M2904. An outline of the steps:
as §3

Series [19] can be described thus: Ratio of compound selectivity index to glucantime selectivity index for amastigote form of Leishmania braziliensis MHOM/BR/1975/M2904 infected in J774.2 cells over mouse J774.2 cells. An outline of the steps: as §5
The nature of series [20]: Ratio of compound selectivity index to glucantime selectivity index for axenic amastigote form of Leishmania infantum MCAN/ES/2001/UCM-10 over mouse J774.2 cells. An outline of the steps: as §4
In series [21] the test system is Leishmania infantum. As to the kind of experiment: Antileishmanial activity against promastigote form of Leishmania infantum MCAN/ES/2001/UCM-10 assessed as ethanol metabolite production at IC25 concentration after 96 hrs by H1-NMR analysis. In kind it is functional. An outline of the steps:
as §3

Series [22] relates to Leishmania infantum. The series is described as follows: Antileishmanial activity against promastigote form of Leishmania infantum MCAN/ES/2001/UCM-10 assessed as change in acetate metabolite production at IC25 concentration after 96 hrs by H1-NMR analysis. The series is classed as functional. In a few lines: as §3
For series [23], the target named is Superoxide dismutase [Mn] (Escherichia coli) (UniProt P00448). The series is described as follows: Inhibition of Escherichia coli Mn-SOD by NBT reduction assay.
Superoxide dismutase [Mn] (Escherichia coli), sequence (P00448 whole entry, looked up): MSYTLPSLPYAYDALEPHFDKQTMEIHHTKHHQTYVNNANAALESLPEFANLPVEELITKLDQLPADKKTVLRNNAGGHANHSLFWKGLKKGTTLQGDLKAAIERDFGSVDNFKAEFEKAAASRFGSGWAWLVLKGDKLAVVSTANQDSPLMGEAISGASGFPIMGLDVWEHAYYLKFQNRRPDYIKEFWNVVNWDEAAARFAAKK

This note sets out measurements from ChEMBL document CHEMBL2331406, “In vitro activity of scorpiand-like azamacrocycle derivatives in promastigotes and intracellular amastigotes of Leishmania infantum and Leishmania braziliensis” (Eur J Med Chem, 2013).

Structures are written as SMILES. Calls of active or inactive are those of the source. The rule behind the calls is not given here.

For orientation: IC50 means the concentration that inhibits the measured activity by half. A low value points to greater potency in that assay. On to `Cl.c1cncc(CNCCN2CCNCc3cccc(n3)CNCC2)c1`, for which the figures for the IC50 in series [1], in series [7] and in series [23] were 10.3 µM, 6.3 µM and 641 µM, respectively. Moreover, the outcome in [2], in series [5] and in series [11] was Active. The Activity in series [3] is 10%; in series [6] it was -38%; in series [12], -12%; in [13], -47%; in [15], -13%; in [16], -36%. Further, the Activity in series [18] is reported as -59%; in series [21], 28%; in series [22] it was 1%. In addition, the selectivity ratio in series [4] was determined as 20.3; in series [8], 19.6; in [17], 74.3. In addition, the “inhibition (INH)” value in series [9] is listed as 84%; in series [10], 86%. Also, the Ratio in [14] was 39; in [19], 57; in series [20], 59.
As for `Br.NCCN1CCNCc2cccc(n2)CNCC1`, the IC50 in [1] came to 10 µM; in series [7], 25.6 µM; in [23] it was 381 µM. Besides, the result in [2], in series [5] and in series [11] was Active. Besides, the Activity in series [3] is 5%; in series [13] it was 22%; in series [15], 18%; in series [18], 6%. Moreover, the values for the selectivity ratio in [4], in [8] and in series [17] were 19.6, 14.5 and 9, respectively. Besides, the “inhibition (INH)” value in series [10] is on record as 64%. The values for the Ratio in [14], in series [19] and in series [20] were 29, 29 and 16, respectively.
Turning to `Cl.c1cc2nc(c1)CNCCN(CCNCc1cccc3ccccc13)CCNC2`, the IC50 in series [1] came to 16.6 µM; in [7] it was 17.4 µM; in [23], 408 µM. Also, the outcome in series [2], in [5] and in series [11] was Active. Further, the Activity in [3] is given as 0%; in [6], -44%; in [12], -18%; in series [13] it was 2%; in series [15], 8%; in series [16], -3%. The values for the Activity in [18], in series [21] and in series [22] were -6%, 110% and -6%, respectively. Besides, the selectivity ratio in series [4] is 29.7; in series [8], 14.7; in [17], 21. Also, the entries for the “inhibition (INH)” value in series [9] and in series [10] were 74% and 71%, respectively. The results for the Ratio in [14], in series [19] and in [20] were 29, 27 and 26, respectively.
Consider `Cl.c1ccc(CNCCN2CCNCc3cccc(n3)CNCC2)nc1`, for which the IC50 amounted to 10.4 µM in [1], 19.6 µM in [7] and 179 µM in [23]. Further, the outcome in series [2], in series [5] and in series [11] was Active. Also, the Activity is 8% in series [3]; 13% in series [6]; 12% in series [12]; -78% in [13]; -46% in series [15]; -59% in series [16]. The Activity in series [18] is -71%; in series [21], 10%; in series [22], -19%. Moreover, the selectivity ratio in series [4] was determined as 22.5; in [8] it was 15.9; in series [17] it was 13. For the same compound, the “inhibition (INH)” value in series [9] is given as 77%; in [10], 83%. For the same compound, the Ratio is recorded as 32 in [14], 30 in series [19] and 20 in series [20].
